Myeloid diff 2: induction of myeloid progenitor differentiation, primary screen, cell-based, flow cytometry, MLPCN library; calls only at 10 µM; ER-HoxA9 myeloid progenitors, lysozyme-GFP differentiation; actives 1% (n = 360,000);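 active = normalized GFP-positive differentiation at or above the plate's own cutoff, the solvent-only control mean plus 3 SD; inconclusive = no clear call, values can overlap the other calls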;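 note: cells exposed to compound for four days before flow analysis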
HNF4A DNA FP: change in binding of human HNF4A to DNA, primary screen, biochemical, fluorescence polarization, FITC-DNA. actives 0.3% (n = 360,000). 1 h. AID 1224865, 2016. Hepatocyte nuclear factor 4-alpha (Homo sapiens), P41235. activity change, % at 10 µM; in the data active = activity change above about 30%, passing the limit was not always enough
CSN deneddyl inh: inhibitors of CSN-mediated cullin deneddylation, primary screen, biochemical, fluorescence polarization, uHTS; COP9 signalosome complex subunit 5 (Homo sapiens), Q92905; Purified CSN, SCF-Nedd8-OG deneddylation; inhibition, % at 12.5 µM; actives 0.38% (n = 360,000); AID 651999, 2013;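 active = pattern-corrected inhibition above about 35%, with an unprinted fluorescence ratio check between 0.5 and 1.5, limit read from the data, passing the limit was not always enough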;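 note: 0% = enzyme with substrate and 100% = substrate without enzyme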
Target sequence (Q92905 whole entry, looked up, one chain of several): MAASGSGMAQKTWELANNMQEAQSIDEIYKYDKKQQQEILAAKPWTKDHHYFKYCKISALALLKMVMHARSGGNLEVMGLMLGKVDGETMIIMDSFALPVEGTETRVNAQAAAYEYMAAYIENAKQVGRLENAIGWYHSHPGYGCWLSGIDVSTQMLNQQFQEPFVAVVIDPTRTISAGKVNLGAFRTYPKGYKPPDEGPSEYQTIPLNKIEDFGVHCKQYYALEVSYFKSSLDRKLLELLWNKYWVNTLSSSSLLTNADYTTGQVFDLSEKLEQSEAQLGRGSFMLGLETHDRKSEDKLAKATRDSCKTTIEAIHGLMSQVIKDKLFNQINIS
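Assay system: purified human Csn5 enzyme expressed in HEK293T cells; Input: 0.24 nM Csn5 enzyme, final concentration; Reagent: 10 nM SCFSkp2-Nedd8OG; Compound dosing: 12.5 µM single point; Times: reaction 90 min, room temperature; Technique: fluorescence polarization readout.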
Granule exo inh: LAMP-1 surface exposure blockers, TALL-104 cells – cell-based, flow cytometry, MLPCN library, primary screen; TALL-104 LAMP-1 surface exposure; cells stimulated with thapsigargin and PMA; inhibition, % at 10 µM; actives 0.66% (n = 360,000);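 active = inhibition above about 55%, limit read from the data; inconclusive = no clear call, values can overlap the other calls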
The depositor's hits bear a star; i = inactive; ? = inconclusive; + = active, no number; ! = a repeat was not active. Only some compounds are listed: those with a hit (about 2.2% of all), similar ones and a draw of the others.

SMILES	Myeloid diff 2	HNF4A DNA FP	CSN deneddyl inh	Granule exo inh
CCCCC[C@@H](C)N1C[C@H](COCc2ccccc2)Oc2cc(N3CCC[C@H]3COC)ccc2S1(=O)=O	i	-2	5	11
CC(=O)Nc1c(C#N)c(-c2ccccc2)c(C#N)c(=O)n1-c1ccc(C)cc1	i	-1	3	-2
Cc1ccc(Oc2nc3ccccn3c(=O)c2/C=C(\C#N)C(=O)NC2CCS(=O)(=O)C2)cc1 (centres undefined)	i	1	-2	74*
O=C1C2C3C=CC(CNS(=O)(=O)c4ccccc4[N+](=O)[O-])(O3)C2C(=O)N1c1ccccc1 (centres undefined)	i	3	3	54
CC(C)Oc1ccc(CN2CCC(n3nccc3NC(=O)CCc3ccccc3)CC2)cc1	i	-2	-2	5
COc1cc(N=c2ssnc2Cl)c(OC)cc1Cl	i	1	-5	99*!
CC(C)(C)C(=O)c1sc2nc(-c3cccs3)cc(C(F)(F)F)c2c1N	+	-90	12	4
O=C(NCC1CCCO1)C1CCCN(S(=O)(=O)c2cccc3nsnc23)C1 (centres undefined)	i	5	-6	-2
CCOC(=O)c1ccc(NCCOC)c([N+](=O)[O-])c1	i	-1	-1	-3
COc1cc(/C=C/c2nc(-c3ccccc3O)n[nH]2)cc(OC)c1OC	?	-1	-13	98*
CCCCn1c(NC(C)=O)c(C#N)c2nc3ccccc3nc21	i	20	2	0
CCC(C)Nc1nc2c(C)cccn2c(=O)c1C=Nc1ccc(OC)cc1 (centres undefined)	i	0	-2	0
COc1cc(/C=N/NC(=O)CSc2cc(C)c(Br)cc2C)ccc1O	i	-1	0	3
COc1ccc(C(C)NC(=O)CCc2ccccc2)cc1 (centres undefined)	i	1	1	-1
Cc1nn2c(COc3ccc(NC(=O)C(C)C)cc3)nnc2c2ccccc12	i	0	-7	2
COc1ccc(-c2cc([C@H]3[C@@H]4C=CCC[C@@]4(C)C(=O)N3Cc3ccccc3)ccc2F)cc1OC	i	5	4	17
O=C(CSc1nc2ccccc2c(=O)n1-c1ccc(F)cc1)Nc1ccc2c(c1)CCC2	i	-6	-2	-1
O=C(OCc1cc(=O)n2c(n1)sc1ccccc12)c1ccc2c(=O)n3c(nc2c1)CCC3	i	-39	36*	0
O=C(NCc1ccc(OC(F)(F)F)cc1)C1CC(c2cccc(F)c2)=NO1 (centres undefined)	i	1	-1	-3
NS(=O)(=O)c1cccc(NC(=O)CSc2nnc(C3CC3)n2-c2ccccc2)c1	i	2	0	-5
O=C(O)c1cc(S(=O)(=O)N2CCCCC2)ccc1N1CCOCC1	i	8	0	0
COCCn1c(N)c(C(=O)OCc2ccccc2)c2nc3ccccc3nc21	i	0	-2	-1
COc1ccc(CCC(=O)NC2CCC(C)CC2)cc1 (centres undefined)	+	0	0	-2
Cc1ccc(NC(=O)CCCn2c(=S)[nH]c3ccsc3c2=O)cc1C	i	4	0	-3
CCOc1cc2c(c3c1C(c1ccccc1)N(S(=O)(=O)c1ccc(C)cc1)C3)C(=O)C=CC2=O (centres undefined)	?	-3	1	74*
SMILES	Myeloid diff 2	HNF4A DNA FP	CSN deneddyl inh	Granule exo inh
NNC(=O)c1ccc(COc2cccc3cccnc23)cc1	+	3	4	-1
O=C(CCNS(=O)(=O)c1ccccc1F)OCc1ccccc1Cl	i	-5	-4	-4
CCN(c1ccccc1)S(=O)(=O)c1ccc(Oc2ccc(C(C)=O)cc2OC)nc1	i	15	-3	-1
Cc1nc2ccccc2c(=O)n1NC(=O)c1cccc(Cl)c1	i	3	3	10
Cc1cccc(NC(=O)CCCN2C(=O)C(c3ccccc3)Oc3cccnc32)c1C (centres undefined)	?	0	-6	-3
O=C(NN=C1CCCCCC1)c1cc2ccccc2cc1O	i	-6	-1	0
COc1cc(NC(=O)CCNC(=O)Cn2cnc3sc4c(c3c2=O)CCCC4)cc(OC)c1OC	+	3	4	-2
Cc1cc(S(=O)(=O)N2CCOCC2)ccc1OCC(=O)Nc1ccc(F)cc1F	i	1	1	-6
Cc1ccoc1C(=O)Nc1cccc2ccccc12	i	1	-3	-2
CCOC(=O)C1=C(C)N=c2s/c(=C\c3ccc(OC(C)=O)cc3)c(=O)n2C1/C=C/c1ccccc1 (centres undefined)	+	36*	2	-3
Cc1c(N=C2Nc3cccc4cccc2c34)c(=O)n(-c2ccccc2)n1C	i	43*!	19	0
CCCn1nc([N+](=O)[O-])c(C(C#N)c2nc3ccccc3o2)c(Cl)c1=O (centres undefined)	i	-2	-16	18
COc1cc(C(Nc2ccccn2)c2ccc3ccc(C)nc3c2O)cc(OC)c1O (centres undefined)	?	0	8	105*
O=C1/C(=C\c2cccnc2)SC(=S)N1c1ccc(F)cc1	+	2	-1	-1
C[C@]12CCC(=O)C[C@@H]1CC[C@@H]1[C@@H]2CC[C@]2(C)C=CC[C@@H]12	i	-1	1	1
C#CCSc1nnc(-c2cccc3ccccc23)o1	+	-2	1	-4
CCCC(NC(=O)CCc1c(C)c2cc3c(C)c(C)oc3cc2oc1=O)C(=O)NC(Cc1ccc(Cl)cc1)C(=O)O (centres undefined)	i	5	37*	-7
CCn1c(=NC(=O)CS(=O)(=O)c2ccc(F)cc2)sc2cccc(OC)c21	+	7	3	41
CC(C)c1nc(SCC(=O)N2CCCCCC2)c2c(=O)n(C)c(=O)n(C)c2n1	i	5	2	1
C/C(Cl)=C\Cn1c(NCCc2ccccc2)nc2c1c(=O)n(C)c(=O)n2C	+	-2	2	3
Cc1sc2nc(COC(=O)c3cccc(S(=O)(=O)N(C)c4ccccc4)c3)[nH]c(=O)c2c1C	+	20	20	-1
Cc1ccc(NS(=O)(=O)c2cc([N+](=O)[O-])ccc2N/N=C/c2sc(N3CCOCC3)nc2-c2ccccc2)c(C)c1	+	21	14	7
O=C(O)C1C2C=CC(O2)C1C(=O)Nc1ccccc1C(F)(F)F (centres undefined)	i	-2	2	83*
COc1ccc2nc(C)cc(SCC(=O)N/N=C/c3c(OC)ccc4ccccc34)c2c1	i	17	44*	2
CNc1sc(C(=O)c2ccc(F)cc2)c(N)c1-c1nc2ccccc2s1	i	0	7	4
SMILES	Myeloid diff 2	HNF4A DNA FP	CSN deneddyl inh	Granule exo inh
Cc1cc(OCC(=O)N2CCN(c3cccc(Cl)c3)CC2)c2c(C)c(C)c(=O)oc2c1	i	-5	1	10
CCN1CCN(c2ccc(S(=O)(=O)N3CCCCC3)cc2NC(=O)/C=C/c2cc(OC)ccc2OC)CC1	?	2	-3	60*
COc1ccc(-c2cc(C(F)F)n3ncc(C(=O)N4CCCCC4)c3n2)cc1	i	-1	4	1
Cc1ccc(C(O)P(=O)(OCCC(C)C)c2ccc(N(C)C)cc2)cc1 (centres undefined)	i	-4	-1	60*
COc1cccc(NC(=O)N(C)C[C@@H]2Oc3cc(Br)ccc3S(=O)(=O)N([C@@H](C)CO)C[C@H]2C)c1	i	-3	4	0
COc1ccccc1N1C(=O)N(C(C)=O)C2C1Nc1ccccc1N2C (centres undefined)	+	14	16	15
